Converted amounts (≈) assume the structure as drawn.
How the values were obtained:
[1] = tested on: Trichophyton benhamiae; assay: Antifungal activity against Trichophyton mentagrophytes; Range is 4-8; assay type: functional, trychophyton mentagrophytes
Procedure, shortened: (§1)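 Agar dilution MIC. Twofold serial drug dilutions in yeast nitrogen base medium with 1% dextrose, 0.15% asparagine and 1.5% agar. Agar surfaces inoculated using a Steers multiple inocula replicator, then incubated at 35 °C for 24-48 h. MIC was recorded as the lowest concentration inhibiting visible growth. Amphotericin B, miconazole and nystatin served as controls.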

[2] = tested on: Candida albicans; assay: Antifungal activity against Candida stellatoidea; assay type: functional; procedure, shortened: as §1
[3] = tested on: Diutina rugosa; assay: Antifungal activity against Candida rugosa; assay type: functional; procedure, shortened: as §1
[4] = tested on: Trichophyton rubrum; assay: Antifungal activity against Trichophyton rubrum; assay type: functional; procedure, shortened: as §1
[5] = tested on: Candida parapsilosis; assay: Antifungal activity against Candida parapsilosis; assay type: functional; conditions: Lodderomyces parapsilosis; procedure, shortened: as §1
[6] = tested on: Aspergillus niger; assay: Antifungal activity against Aspergillus niger; Range is 16-32; assay type: functional; procedure, shortened: as §1
[7] = tested on: Mucor fragilis; assay: Antifungal activity against Mucor fragilis; assay type: functional; procedure, shortened: as §1
[8] = tested on: Candida albicans; assay: Antifungal activity against Candida albicans; Range is 8-16; assay type: functional; procedure, shortened: as §1
[9] = tested on: Candida tropicalis; assay: Antifungal activity against Candida tropicalis; Range is 8-16; assay type: functional; procedure, shortened: as §1
[10] = tested on: Kluyveromyces marxianus; assay: Antifungal activity against Candida pseudotropicalis; assay type: functional; procedure, shortened: as §1
[11] = tested on: Candida tropicalis; assay: Antifungal activity against Candida tropicalis; assay type: functional; procedure, shortened: as §1
[12] = tested on: Candida albicans; assay: Antifungal activity against Candida albicans; Range is 64-128; assay type: functional; procedure, shortened: as §1
[13] = tested on: Aspergillus niger; assay: Antifungal activity against Aspergillus niger; assay type: functional; procedure, shortened: as §1
[14] = tested on: Kluyveromyces marxianus; assay: Antifungal activity against Candida pseudotropicalis; Range is 8-16; assay type: functional; procedure, shortened: as §1
[15] = tested on: Candida albicans; assay: Antifungal activity against Candida albicans; assay type: functional; procedure, shortened: as §1
[16] = tested on: Trichophyton benhamiae; assay: Antifungal activity against Trichophyton mentagrophytes; assay type: functional, trychophyton mentagrophytes; procedure, shortened: as §1
[17] = tested on: Aspergillus niger; assay: Antifungal activity against Aspergillus niger; Range is 32-64; assay type: functional; procedure, shortened: as §1
[18] = tested on: Trichophyton rubrum; assay: Antifungal activity against Trichophyton rubrum; Range is 8-32; assay type: functional
[19] = tested on: Candida tropicalis; assay: Antifungal activity against Candida tropicalis; Range is 32-64; assay type: functional; procedure, shortened: as §1
[20] = tested on: Candida albicans; assay: Antifungal activity against Candida albicans; Range is 32-64; assay type: functional; procedure, shortened: as §1
[21] = tested on: Aspergillus niger; assay: Antifungal activity against Aspergillus niger; Range is 64-128; assay type: functional; procedure, shortened: as §1
[22] = tested on: Trichophyton rubrum; assay: Antifungal activity against Trichophyton rubrum; Range is 1-2; assay type: functional; procedure, shortened: as §1
[23] = tested on: Trichophyton rubrum; assay: Antifungal activity against Trichophyton rubrum; Range is 64-128; assay type: functional
[24] = tested on: Trichophyton benhamiae; assay: Antifungal activity against Trichophyton mentagrophytes; Range is 64-128; assay type: functional, trychophyton mentagrophytes; procedure, shortened: as §1

| SMILES | MIC [2] [µg/mL] | MIC [3] [µg/mL] | MIC [4] [µg/mL] | MIC [5] [µg/mL] | MIC [6] [µg/mL] | MIC [7] [µg/mL] | MIC [10] [µg/mL] | MIC [11] [µg/mL] | MIC [13] [µg/mL] | MIC [15] [µg/mL] | MIC [16] [µg/mL] | further results |
| --- | --- | --- | --- | --- | --- | --- | --- | --- | --- | --- | --- | --- |
| Fc1ccc(-c2nnc3ccncc3n2)cc1 | 8 (≈ 35.4 µM) | 8 (≈ 35.4 µM) | 4 (≈ 17.7 µM) | 8 (≈ 35.4 µM) | 16 (≈ 70.7 µM) | 64 (≈ 283 µM) | 8 (≈ 35.4 µM) |  |  |  |  | MIC [1]: 4 µg/mL (≈ 17.7 µM); MIC [8]: 8 µg/mL (≈ 35.4 µM); MIC [9]: 8 µg/mL (≈ 35.4 µM) |
| COc1cc(-c2nnc3ccncc3n2)cc(OC)c1OC | 128 (≈ 429 µM) | 128 (≈ 429 µM) |  |  |  | 128 (≈ 429 µM) | 64 (≈ 215 µM) | 128 (≈ 429 µM) | 128 (≈ 429 µM) |  |  | MIC [12]: 64 µg/mL (≈ 215 µM) |
| c1ccc(OCc2nnc3ccncc3n2)cc1 | 16 (≈ 67.2 µM) | 8 (≈ 33.6 µM) |  |  | 16 (≈ 67.2 µM) | 4 (≈ 16.8 µM) |  | 16 (≈ 67.2 µM) |  |  |  | MIC [14]: 8 µg/mL (≈ 33.6 µM); MIC [8]: 8 µg/mL (≈ 33.6 µM) |
| Cc1nnc2ncccc2n1 |  |  | 128 (≈ 876 µM) | 64 (≈ 438 µM) |  |  | 128 (≈ 876 µM) | 128 (≈ 876 µM) |  | 128 (≈ 876 µM) | 128 (≈ 876 µM) | MIC [17]: 32 µg/mL (≈ 219 µM) |
| c1cc2nnc(C3CCCC3)nc2cn1 | 32 (≈ 160 µM) | 16 (≈ 79.9 µM) |  |  | 16 (≈ 79.9 µM) | 4 (≈ 20 µM) | 16 (≈ 79.9 µM) | 64 (≈ 320 µM) |  |  |  | MIC [8]: 8 µg/mL (≈ 40 µM) |
| c1cc2nnc(C3CC3)nc2cn1 | 64 (≈ 372 µM) | 64 (≈ 372 µM) |  |  |  | 16 (≈ 92.9 µM) | 16 (≈ 92.9 µM) | 32 (≈ 186 µM) | 32 (≈ 186 µM) | 16 (≈ 92.9 µM) |  |  |
| CC(C)(C)c1ccc(-c2nnc3ccncc3n2)cc1 | > 128 | > 128 |  |  |  | 128 (≈ 484 µM) | 128 (≈ 484 µM) | 128 (≈ 484 µM) | 128 (≈ 484 µM) | 128 (≈ 484 µM) |  |  |
| c1cc2nnc(C3CCC3)nc2cn1 | 32 (≈ 172 µM) | 32 (≈ 172 µM) |  |  | 16 (≈ 85.9 µM) | 16 (≈ 85.9 µM) | 16 (≈ 85.9 µM) | 32 (≈ 172 µM) |  |  |  | MIC [8]: 8 µg/mL (≈ 43 µM) |
| CCCc1nnc2ccncc2n1 | 64 (≈ 367 µM) | 64 (≈ 367 µM) |  | 64 (≈ 367 µM) |  | 64 (≈ 367 µM) | 16 (≈ 91.8 µM) |  |  |  | 32 (≈ 184 µM) | MIC [18]: 8 µg/mL (≈ 45.9 µM); MIC [19]: 32 µg/mL (≈ 184 µM); MIC [17]: 32 µg/mL (≈ 184 µM); MIC [20]: 32 µg/mL (≈ 184 µM) |
| c1ccc(-c2ccc(-c3nnc4ccncc4n3)cc2)cc1 | > 128 | > 128 |  |  |  | 128 (≈ 450 µM) | 128 (≈ 450 µM) | 128 (≈ 450 µM) |  | 128 (≈ 450 µM) |  | MIC [21]: 64 µg/mL (≈ 225 µM) |
| Fc1cccc(-c2nnc3ccncc3n2)c1 | 32 (≈ 141 µM) | 16 (≈ 70.7 µM) |  | 16 (≈ 70.7 µM) | 16 (≈ 70.7 µM) | 16 (≈ 70.7 µM) | 8 (≈ 35.4 µM) |  |  | 16 (≈ 70.7 µM) | 4 (≈ 17.7 µM) | MIC [22]: 1 µg/mL (≈ 4.42 µM); MIC [9]: 8 µg/mL (≈ 35.4 µM) |
| Cc1cc2nnc(-c3ccc(F)cc3)nc2c(C)n1 | > 128 | > 128 | 64 (≈ 252 µM) |  |  | 64 (≈ 252 µM) | 128 (≈ 503 µM) | 128 (≈ 503 µM) | 128 (≈ 503 µM) | 128 (≈ 503 µM) | 64 (≈ 252 µM) |  |
| FC(F)(F)c1ccc(-c2nnc3ccncc3n2)cc1 | > 128 | > 128 |  | 128 (≈ 463 µM) |  | > 128 | 128 (≈ 463 µM) | 128 (≈ 463 µM) | 128 (≈ 463 µM) |  | 64 (≈ 232 µM) | MIC [12]: 64 µg/mL (≈ 232 µM); MIC [18]: 8 µg/mL (≈ 29 µM) |
| Cc1nc(C)c2nc(-c3ccncc3)nnc2c1N | > 128 | > 128 | 16 (≈ 63.4 µM) |  |  | 64 (≈ 254 µM) | 128 (≈ 507 µM) | 128 (≈ 507 µM) |  | 128 (≈ 507 µM) | 32 (≈ 127 µM) | MIC [21]: 64 µg/mL (≈ 254 µM) |
| c1ccc2c3c(cnc2c1)NC1(CCCCC1)N=N3 |  |  | 64 (≈ 254 µM) | 128 (≈ 507 µM) |  |  | 128 (≈ 507 µM) | 128 (≈ 507 µM) | 128 (≈ 507 µM) | 128 (≈ 507 µM) | 64 (≈ 254 µM) |  |
| CN1CCN(/C=C/c2nnc3ccncc3n2)CC1 | 32 (≈ 125 µM) | 32 (≈ 125 µM) |  |  |  | 128 (≈ 499 µM) | 128 (≈ 499 µM) | 128 (≈ 499 µM) |  | 128 (≈ 499 µM) |  | MIC [21]: 64 µg/mL (≈ 250 µM) |
| CC1(C)N=Nc2c(cnc3ccccc23)N1 |  |  |  | 128 (≈ 603 µM) |  |  | 128 (≈ 603 µM) | 128 (≈ 603 µM) | 128 (≈ 603 µM) | 128 (≈ 603 µM) |  | MIC [23]: 64 µg/mL (≈ 302 µM); MIC [24]: 64 µg/mL (≈ 302 µM) |
| CN(C)/C=C/c1nnc2ccncc2n1 | 16 (≈ 79.5 µM) | 16 (≈ 79.5 µM) |  |  |  | 64 (≈ 318 µM) | 128 (≈ 636 µM) | 128 (≈ 636 µM) |  | 64 (≈ 318 µM) |  | MIC [21]: 64 µg/mL (≈ 318 µM) |
| CCOc1ccc(-c2nnc3ccncc3n2)cc1 | > 128 | > 128 |  |  |  | 128 (≈ 507 µM) | 64 (≈ 254 µM) | 64 (≈ 254 µM) |  | 64 (≈ 254 µM) |  | MIC [21]: 64 µg/mL (≈ 254 µM) |
| Cc1nnc2c(cnc3ccccc32)n1 |  |  | 32 (≈ 163 µM) | 32 (≈ 163 µM) | 16 (≈ 81.5 µM) |  | 32 (≈ 163 µM) | 32 (≈ 163 µM) |  | 32 (≈ 163 µM) | 32 (≈ 163 µM) |  |

Source: ChEMBL document CHEMBL1124369, “Pyrido[3,4-e]-1,2,4-triazines and related heterocycles as potential antifungal agents” (1989)
